Assay results of several laboratories.
Target: Activin receptor type-1B (ACVR1B, Homo sapiens, UniProt P36896)
One construct used (P36896 24-505): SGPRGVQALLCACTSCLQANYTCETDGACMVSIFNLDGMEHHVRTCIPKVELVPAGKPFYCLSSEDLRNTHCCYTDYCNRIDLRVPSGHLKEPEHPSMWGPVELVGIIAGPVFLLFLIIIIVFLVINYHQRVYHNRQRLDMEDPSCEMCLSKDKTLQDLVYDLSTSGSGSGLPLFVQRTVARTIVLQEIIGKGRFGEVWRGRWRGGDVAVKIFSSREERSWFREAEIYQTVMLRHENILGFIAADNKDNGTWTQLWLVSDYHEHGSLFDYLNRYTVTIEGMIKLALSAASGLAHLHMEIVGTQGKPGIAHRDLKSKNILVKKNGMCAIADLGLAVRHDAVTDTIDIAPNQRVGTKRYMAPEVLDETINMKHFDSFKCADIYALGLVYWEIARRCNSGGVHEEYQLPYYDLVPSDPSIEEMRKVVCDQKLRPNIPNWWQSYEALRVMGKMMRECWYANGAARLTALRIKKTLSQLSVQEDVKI

SMILES | read-out | action | method | concentration | quantity | value
C[C@@H](c1cccc(C#N)c1)n1cc(Cl)cc(C(N)=O)c1=N | cell-free assay |  | competition with immobilised ligand | 1 µM | remaining binding | 100%
O=C(CSc1nc2nccnc2c(=O)n1CCc1ccccc1)Nc1nccs1 | enzyme activity | inhibitor |  | 10 µM | inhibition | 4%
O=C(Nc1cnn(-c2csc(C(=O)NC3COC3)c2)c1)Nc1c(F)cccc1Cl | enzyme activity | inhibitor |  | 5 µM | remaining activity | 82%
C[C@H](c1ccc(F)cc1)N(Cc1cccc(C(=O)O)c1)C(=O)c1cnc2ccccc2c1 | cell-free assay |  | competition with immobilised ligand | 1 µM | remaining binding | 100%
Cn1c2c(c3ccc(Cl)c(Cl)c31)C(C#N)C1(CCN(C(=O)OC(C)(C)C)CC1)NC2=O (racemic) | thermal stability |  | DSF | 10 µM | ΔTm | -0.1 °C
O=C1NC(=O)c2cc(Nc3ccc(F)cc3)c(Nc3ccc(F)cc3)cc21 | cell-free assay |  |  | 0.5 µM | remaining signal | 94.2%
Nc1ncnc2occ(-c3ccc(NC(=O)Nc4cc(C(F)(F)F)ccc4F)cc3)c12 | cell-free assay |  |  | 20 µM | remaining signal | 99%
COc1cc(Cl)c(C(=O)N[C@@H](CN[C@H]2CC[C@@H](N)CC2)Cc2ccc(C#N)cc2)cc1-c1ccc(CN[C@H](C)c2ccc(C)cc2)o1 | enzyme activity | inhibitor |  | 1 µM | remaining activity | 92%
Cn1c2c(Cl)c(Cl)ccc2c2cc[nH]c(=O)c21 | thermal stability |  | DSF | 10 µM | ΔTm | 3.1 °C
COc1cc(-c2cc(-c3ccc(N4CCNCC4)cc3)cnc2C)cc(OC)c1OC | enzyme activity | inhibitor |  | 0.1 µM | inhibition | 9%
CN(C)C1CCN(CC#Cc2nn(C3CCCC3)c3nc(NCc4ccccc4)ncc23)C1 (centres unmarked) | enzyme activity | inhibitor | FRET | 1 µM | inhibition | 5%
CO[C@@H](C)c1c(Nc2ccc([C@H](N(C)C(=O)C3CCS(=O)(=O)CC3)C(F)(F)F)cc2)cnc2cc(Cl)nn12 | cell-free assay |  | competition with immobilised ligand | 1 µM | remaining binding | 72%
CC(C)(O)[C@H]1CC[C@H](Nc2ccc3ncc(-c4cccc(C(F)(F)F)c4)n3n2)CC1 | enzyme activity | inhibitor |  | 1 µM | remaining activity | 100%
CC(C)(C)c1nc2c(s1)c1nc(N)ncc1c1ccc(NS(=O)(=O)c3c(F)cccc3F)c(F)c12 | enzyme activity | inhibitor | radiometric | 1 µM | remaining activity | 84%
Cc1ccc(Nc2nccc(N(C)c3ccc4c(C)n(C)nc4c3)n2)cc1S(N)(=O)=O | cell-free assay | inhibitor |  | 0.3 µM | inhibition | -22%
Cn1c2c(c3ccc(Cl)c(Cl)c31)C(C#N)C1(CCNCC1)NC2=O (racemic) | thermal stability |  | DSF | 10 µM | ΔTm | -0.1 °C
O=C(O)[C@@H]1[C@@H](Cn2nnc3ccccc3c2=O)CC[C@H]1C(=O)c1ccc(OCCC2CCOCC2)cc1 | cell-free assay |  | competition with immobilised ligand | 1 µM | remaining binding | 100%
O=C1Nc2ccc(Cl)cc2C1=Cc1cc(Cl)c(O)c(Cl)c1 | cell-free assay |  |  | 0.5 µM | remaining signal | 127%
O=C(NC[C@@H]1[C@H]2CN(C(=O)OCc3cc(C(F)(F)F)cc(C(F)(F)F)c3)C[C@@H]12)c1ccc2[nH]nnc2c1 | cell-free assay |  | competition with immobilised ligand | 1 µM | remaining binding | 100%
Cc1cnc(NC2CCOCC2)nc1-n1cnc(C(=O)NC(CN)c2cc(F)cc(Cl)c2)c1 (centres unmarked) | enzyme activity | inhibitor | radiometric | 1 µM | remaining activity | 109%
